Laboratory results taken from ChEMBL document CHEMBL1141077, “Synthesis and structure-activity relationship of a novel series of aminoalkylindoles with potential for imaging the neuronal cannabinoid receptor by positron emission tomography” (J Med Chem, 2005).

Target: Cannabinoid receptor 1 (Rattus norvegicus, UniProt P20272)
Experiment: In vitro binding affinity against rat cannabinoid receptor 1 using 0.5 nM [3H]CP-55940
Procedure, shortened: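 Competition binding on membranes from frozen Sprague-Dawley rat cerebellum (0.6 mg tissue per tube) in pH 7.4 buffer: 50 mM Tris-HCl, 3 mM MgCl2, 1 mM EDTA, 0.5% fat-free BSA. Incubated 1 h at 30 °C with serial ligand dilutions. Nonspecific binding determined with excess unlabelled CP-55940. GF/C filtration, scintillation counting, quadruplicate. Ki from IC50 via Cheng-Prusoff, Kd 0.5 nM.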

Sequence of Cannabinoid receptor 1 (P20272 whole entry): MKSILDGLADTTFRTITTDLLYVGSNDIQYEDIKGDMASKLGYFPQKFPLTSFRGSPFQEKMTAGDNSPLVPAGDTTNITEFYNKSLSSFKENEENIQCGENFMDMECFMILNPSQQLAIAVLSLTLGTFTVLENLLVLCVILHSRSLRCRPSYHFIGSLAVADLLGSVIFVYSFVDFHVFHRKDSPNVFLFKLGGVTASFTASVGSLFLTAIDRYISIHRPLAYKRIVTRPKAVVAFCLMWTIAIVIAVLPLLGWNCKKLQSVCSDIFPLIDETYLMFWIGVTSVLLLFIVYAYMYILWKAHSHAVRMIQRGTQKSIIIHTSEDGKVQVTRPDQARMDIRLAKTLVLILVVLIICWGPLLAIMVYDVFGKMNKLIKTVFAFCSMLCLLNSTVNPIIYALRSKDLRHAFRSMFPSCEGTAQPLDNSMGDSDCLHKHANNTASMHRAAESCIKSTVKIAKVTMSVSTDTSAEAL

Compound	Ki [nM]
CN1CCCCC1Cn1cc(C(=O)c2ccc(F)c3ccccc23)c2ccccc21 (stereo not given)	0.7
CN1CCCCC1Cn1nc(C(=O)c2cccc3ccccc23)c2ccccc21 (stereo not given)	1.4
CN1CCCCC1Cn1cc(C(=O)c2cccc3cc(O)ccc23)c2ccccc21 (stereo not given)	4
CN1CCCCC1Cn1cc(C(=O)c2ccc(C#N)c3ccccc23)c2ccccc21 (stereo not given)	1.1
CN1CCCCC1Cn1cc(C(=O)c2ccc(Br)c3ccccc23)c2ccccc21 (stereo not given)	1.7
COc1ccc(C(=O)c2cn(CC3CCCCN3C)c3ccccc23)c2ccccc12 (stereo not given)	2.3
CN1CCCCC1Cn1cc(C(=O)c2ccc([N+](=O)[O-])c3ccccc23)c2ccccc21 (stereo not given)	12.4
CN1CCCCC1Cn1cc(C(=O)Nc2cccc3ccccc23)c2ccccc21 (stereo not given)	100
CN1CCCCC1Cn1cc(C(=O)N2CCCC3CCCCC32)c2ccccc21 (stereo not given)	12
CN1CCCCC1Cn1cc(C(=O)c2ccc(CCO)c3ccccc23)c2ccccc21 (stereo not given)	1.3
CN1CCCCC1Cn1cc(C(=O)c2ccccc2I)c2ccccc21 (stereo not given)	1.2
Cc1ccc(C(=O)c2cn(CC3CCCCN3C)c3ccccc23)c2ccccc12 (stereo not given)	1.1
CN1CCCCC1Cn1cc(C(=O)c2ccc(O)c3ccccc23)c2ccccc21 (stereo not given)	2.2
Cc1ccc2ccccc2c1C(=O)c1cn(CC2CCCCN2C)c2ccccc12 (stereo not given)	7.8
CN1CCCCC1Cn1cc(C(=O)c2cccc3ccccc23)c2ccccc21 (stereo not given)	0.9
